≈ marks a conversion by molar mass, not a printed value.
Experiments:
[1] = system: Mycobacterium tuberculosis; assay: Bactericidal activity against Mycobacterium tuberculosis in pulmonary tuberculosis patient assessed as reduction in sputum bacterial count at 400 mg/kg, po once daily measured after 5 days; format: functional
Outline: (§1)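 Hospitalized treatment-naïve smear-positive patients took oral doses once daily, observed, after breakfast. Sputum was pooled over 16 h overnight at baseline, after each of the 7 dosing days, and on the night after the first standard-therapy dose. Sputum was stirred, digested with dithiothreitol for 20 min at room temperature, and diluted 10-fold. Dilutions were plated in quadruplicate on selective 7H11 agar and counted after 3-4 weeks at 37°C at 20-200 colonies. The read-out was change in log10 CFU/ml from baseline, with a count of 0 set to log 0.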

[2] = Drug uptake in pulmonary tuberculosis patient at 100 […], po once daily for 7 days by liquid chromatography-MS/MS analysis; format: ADME, organism-based; set-up: dose 100 mg/kg, route oral; conditions: human, in vivo, read-out: Drug uptake
Outline: (§2)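 Treatment-naïve smear-positive pulmonary TB patients, hospitalized; 7-day oral once-daily monotherapy, directly observed, within 30 min after breakfast. Heparinized plasma taken predose and 1, 2, 3, 4, 5, 6, 8, 12 and 24 h postdose on day 7, plus predose on days 5 and 6. Parent drug and N-monodesmethyl metabolite measured by validated LC-MS/MS. Noncompartmental parameters; AUC0-24 by linear trapezoidal rule.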

[3] = system: Homo sapiens; assay: Toxicity in pulmonary tuberculosis patient assessed as hemoptysis at 400 mg/kg, po once daily; format: organism-based; set-up: dose 400 mg/kg, route oral; conditions: in vivo
[4] = system: Mycobacterium tuberculosis; assay: Bactericidal activity against Mycobacterium tuberculosis in pulmonary tuberculosis patient assessed as reduction in sputum bacterial count at 400 mg/kg, po once daily measured on day 8 after starting standard TB therapy; format: functional; outline: as §1
[5] = AUC (0 to 24 hrs) in pulmonary tuberculosis patient at 400 mg/kg, po once daily for 7 days by liquid chromatography-MS/MS analysis; format: ADME, organism-based; set-up: time < 24 hr, dose 400 mg/kg, route oral; conditions: human, plasma
Outline: (§3)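 Treatment-naïve, sputum smear-positive patients, hospitalized, took the drug orally once daily under direct observation within 30 min after breakfast. On day 7, heparinized plasma was drawn predose and at 1, 2, 3, 4, 5, 6, 8, 12 and 24 h for parent drug and M2 metabolite. Levels were measured by validated LC-MS/MS, and AUC0-24 was calculated noncompartmentally by the linear trapezoidal rule.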

[6] = system: Mycobacterium tuberculosis; assay: Bactericidal activity against Mycobacterium tuberculosis in pulmonary tuberculosis patient assessed as reduction in sputum bacterial count at 400 mg/kg, po once daily measured after 6 days; format: functional; outline: as §1
[7] = system: Mycobacterium tuberculosis; assay: Bactericidal activity against Mycobacterium tuberculosis in pulmonary tuberculosis patient assessed as reduction in sputum bacterial count at 25 mg/kg, po once daily measured after 7 days; format: functional; outline: as §1
[8] = Drug uptake in pulmonary tuberculosis patient at 400 mg/kg, po once daily for 7 days by liquid chromatography-MS/MS analysis; format: ADME, organism-based; set-up: dose 400 mg/kg, route oral; conditions: human, in vivo, read-out: Drug uptake; outline: as §2
[9] = system: Homo sapiens; assay: Steady-state plasma concentration in pulmonary tuberculosis patient at 100 […], po once daily for 7 days by liquid chromatography-MS/MS analysis; format: ADME, organism-based; set-up: dose 100 mg/kg, route oral; conditions: in vivo, 168 h; outline: as §2
[10] = system: Mycobacterium tuberculosis; assay: Bactericidal activity against Mycobacterium tuberculosis in pulmonary tuberculosis patient assessed as reduction in sputum bacterial count at 100 […], po once daily measured on day 8 after starting standard TB therapy; format: functional; outline: as §1
[11] = system: Mycobacterium tuberculosis; assay: Bactericidal activity against Mycobacterium tuberculosis in pulmonary tuberculosis patient assessed as reduction in sputum bacterial count at 25 […], po once daily measured after 2 days; format: functional; outline: as §1
[12] = system: Mycobacterium tuberculosis; assay: Bactericidal activity against Mycobacterium tuberculosis in pulmonary tuberculosis patient assessed as reduction in sputum bacterial count at 25 […], po once daily measured after 4 days; format: functional; outline: as §1
[13] = system: Mycobacterium tuberculosis; assay: Bactericidal activity against Mycobacterium tuberculosis in pulmonary tuberculosis patient assessed as reduction in sputum bacterial count at 400 mg/kg, po once daily measured after 2 days; format: functional; outline: as §1
[14] = system: Homo sapiens; assay: Toxicity in pulmonary tuberculosis patient assessed as diarrhea at 400 mg/kg, po once daily; format: organism-based; set-up: dose 400 mg/kg, route oral; conditions: in vivo
[15] = system: Mycobacterium tuberculosis; assay: Bactericidal activity against Mycobacterium tuberculosis in pulmonary tuberculosis patient assessed as reduction in sputum bacterial count at 100 […], po once daily measured after 1 day; format: functional; outline: as §1
[16] = system: Homo sapiens; assay: Cardiotoxicity in pulmonary tuberculosis patient assessed as increase in QT interval at 100 […], po once daily for 7 days; format: toxicity, organism-based; set-up: dose 100 mg/kg, route oral; conditions: in vivo, 168 h
[17] = system: Mycobacterium tuberculosis; assay: Bactericidal activity against Mycobacterium tuberculosis in pulmonary tuberculosis patient assessed as reduction in sputum bacterial count at 100 […], po once daily measured after 4 days; format: functional; outline: as §1
[18] = system: Mycobacterium tuberculosis; assay: Bactericidal activity against Mycobacterium tuberculosis in pulmonary tuberculosis patient assessed as reduction in sputum bacterial count at 25 […], po once daily measured after 1 day; format: functional; outline: as §1
[19] = system: Mycobacterium tuberculosis; assay: Bactericidal activity against Mycobacterium tuberculosis in pulmonary tuberculosis patient assessed as reduction in sputum bacterial count at 400 mg/kg, po once daily measured after 3 days; format: functional; outline: as §1
[20] = Drug uptake in pulmonary tuberculosis patient at 25 mg/kg, po once daily for 7 days by liquid chromatography-MS/MS analysis; format: ADME, organism-based; set-up: dose 25 mg/kg, route oral; conditions: human, in vivo, read-out: Drug uptake; outline: as §2
[21] = system: Mycobacterium tuberculosis; assay: Bactericidal activity against Mycobacterium tuberculosis in pulmonary tuberculosis patient assessed as reduction in sputum bacterial count at 400 mg/kg, po once daily measured after 7 days; format: functional; outline: as §1
[22] = system: Mycobacterium tuberculosis; assay: Bactericidal activity against Mycobacterium tuberculosis in pulmonary tuberculosis patient assessed as reduction in sputum bacterial count at 100 […], po once daily measured after 2 days; format: functional; outline: as §1
[23] = AUC (0 to 24 hrs) in pulmonary tuberculosis patient at 100 […], po once daily for 7 days by liquid chromatography-MS/MS analysis; format: ADME, organism-based; set-up: time < 24 hr, dose 100 mg/kg, route oral; conditions: human, plasma; outline: as §3
[24] = AUC (0 to 24 hrs) in pulmonary tuberculosis patient at 25 mg/kg, po once daily for 7 days by liquid chromatography-MS/MS analysis; format: ADME, organism-based; set-up: time < 24 hr, dose 25 mg/kg, route oral; conditions: human, plasma; outline: as §3
[25] = Cmax in pulmonary tuberculosis patient at 25 mg/kg, po once daily for 7 days by liquid chromatography-MS/MS analysis; format: ADME, organism-based; set-up: dose 25 mg/kg, route oral; conditions: human, in vivo; outline: as §2
[26] = system: Homo sapiens; assay: Steady-state plasma concentration in pulmonary tuberculosis patient at 400 mg/kg, po once daily for 7 days by liquid chromatography-MS/MS analysis; format: ADME, organism-based; set-up: dose 400 mg/kg, route oral; conditions: in vivo, 168 h; outline: as §2
[27] = Tmax in pulmonary tuberculosis patient at 25 mg/kg, po once daily for 7 days by liquid chromatography-MS/MS analysis; format: ADME, organism-based; set-up: dose 25 mg/kg, route oral; conditions: human, in vivo; outline: as §2
[28] = Tmax in pulmonary tuberculosis patient at 100 […], po once daily for 7 days by liquid chromatography-MS/MS analysis; format: ADME, organism-based; set-up: dose 100 mg/kg, route oral; conditions: human, in vivo; outline: as §2
[29] = system: Homo sapiens; assay: Cardiotoxicity in pulmonary tuberculosis patient assessed as increase in QT interval at 400 mg/kg, po once daily for 7 days; format: toxicity, organism-based; set-up: dose 400 mg/kg, route oral; conditions: in vivo, 168 h
[30] = system: Mycobacterium tuberculosis; assay: Bactericidal activity against Mycobacterium tuberculosis in pulmonary tuberculosis patient assessed as reduction in sputum bacterial count at 25 mg/kg, po once daily measured after 6 days; format: functional; outline: as §1
[31] = system: Mycobacterium tuberculosis; assay: Antimicrobial activity against drug-sensitive Mycobacterium tuberculosis; format: functional
[32] = system: Homo sapiens; assay: Toxicity in pulmonary tuberculosis patient assessed as hemoptysis at 100 […], po once daily; format: organism-based; set-up: dose 100 mg/kg, route oral; conditions: in vivo
[33] = system: Mycobacterium tuberculosis; assay: Bactericidal activity against Mycobacterium tuberculosis in pulmonary tuberculosis patient assessed as reduction in sputum bacterial count at 400 […], po once daily measured after 1 day; format: functional; outline: as §1
[34] = system: Mycobacterium tuberculosis; assay: Bactericidal activity against Mycobacterium tuberculosis in pulmonary tuberculosis patient assessed as reduction in sputum bacterial count at 400 mg/kg, po once daily measured after 4 days; format: functional; outline: as §1
[35] = system: Mycobacterium tuberculosis; assay: Bactericidal activity against Mycobacterium tuberculosis in pulmonary tuberculosis patient assessed as reduction in sputum bacterial count at 100 […], po once daily measured after 6 days; format: functional; outline: as §1
[36] = system: Mycobacterium tuberculosis; assay: Bactericidal activity against Mycobacterium tuberculosis in pulmonary tuberculosis patient assessed as reduction in sputum bacterial count at 25 […], po once daily measured after 3 days; format: functional; outline: as §1
[37] = Cmax in pulmonary tuberculosis patient at 100 […], po once daily for 7 days by liquid chromatography-MS/MS analysis; format: ADME, organism-based; set-up: dose 100 mg/kg, route oral; conditions: human, in vivo; outline: as §2
[38] = system: Homo sapiens; assay: Steady-state plasma concentration in pulmonary tuberculosis patient at 25 mg/kg, po once daily for 7 days by liquid chromatography-MS/MS analysis; format: ADME, organism-based; set-up: dose 25 mg/kg, route oral; conditions: in vivo, 168 h; outline: as §2
[39] = system: Mycobacterium tuberculosis; assay: Bactericidal activity against Mycobacterium tuberculosis in pulmonary tuberculosis patient assessed as reduction in sputum bacterial count at 100 […], po once daily measured after 3 days; format: functional; outline: as §1
[40] = system: Mycobacterium tuberculosis; assay: Bactericidal activity against Mycobacterium tuberculosis in pulmonary tuberculosis patient assessed as reduction in sputum bacterial count at 25 mg/kg, po once daily measured after 5 days; format: functional; outline: as §1
[41] = Tmax in pulmonary tuberculosis patient at 400 mg/kg, po once daily for 7 days by liquid chromatography-MS/MS analysis; format: ADME, organism-based; set-up: dose 400 mg/kg, route oral; conditions: human, in vivo; outline: as §2
[42] = system: Homo sapiens; assay: Toxicity in pulmonary tuberculosis patient assessed as somnolence at 400 mg/kg, po once daily for 7 days; format: organism-based; set-up: dose 400 mg/kg, route oral; conditions: in vivo, 168 h
[43] = system: Mycobacterium tuberculosis; assay: Bactericidal activity against Mycobacterium tuberculosis in pulmonary tuberculosis patient assessed as reduction in sputum bacterial count at 25 mg/kg, po once daily measured on day 8 after starting standard TB therapy; format: functional; outline: as §1
[44] = system: Homo sapiens; assay: Toxicity in pulmonary tuberculosis patient assessed as rash at 100 […], po once daily; format: organism-based; set-up: dose 100 mg/kg, route oral; conditions: in vivo
[45] = Cmax in pulmonary tuberculosis patient at 400 mg/kg, po once daily for 7 days by liquid chromatography-MS/MS analysis; format: ADME, organism-based; set-up: dose 400 mg/kg, route oral; conditions: human, in vivo; outline: as §2
[46] = system: Mycobacterium tuberculosis; assay: Bactericidal activity against Mycobacterium tuberculosis in pulmonary tuberculosis patient assessed as reduction in sputum bacterial count at 100 […], po once daily measured after 7 days; format: functional; outline: as §1
[47] = system: Mycobacterium tuberculosis; assay: Bactericidal activity against Mycobacterium tuberculosis in pulmonary tuberculosis patient assessed as reduction in sputum bacterial count at 100 […], po once daily measured after 5 days; format: functional; outline: as §1

## COc1nc2ccc(Br)cc2cc1[C@@H](c1ccccc1)[C@@](O)(CCN(C)C)c1cccc2ccccc12 [BEDAQUILINE]
[1]
  log10CFU/ml: -0.45
[2]
  concentration at 168 h: 391 ng/mL
[3]
  Activity: 21.4%
[4]
  log10CFU/ml: -1.14
[5]
  AUC at 24 h: 64800 ng·h/mL
[6]
  log10CFU/ml: -0.46
[7]
  log10CFU/ml: -0.04
[8]
  concentration at 168 h: 1530 ng/mL
[9]
  Css: 667.7 ng/mL
[10]
  log10CFU/ml: -0.71
[11]
  log10CFU/ml: 0.02
[12]
  log10CFU/ml: -0.22
[13]
  log10CFU/ml: 0.04
[14]
  Activity: 7%
[15]
  log10CFU/ml: -0.11
[16]
  Time: 7.1 ms
[17]
  log10CFU/ml: -0.24
[18]
  log10CFU/ml: -0.06
[19]
  log10CFU/ml: -0.31
[20]
  concentration at 168 h: 104 ng/mL
[21]
  log10CFU/ml: -0.77
[22]
  log10CFU/ml: -0.2
[23]
  AUC at 24 h: 16000 ng·h/mL
[24]
  AUC at 24 h: 3970 ng·h/mL
[25]
  Cmax: 319 ng/mL
[26]
  Css: 2696 ng/mL
[27]
  Tmax: 3.93 h
[28]
  Tmax: 4 h
[29]
  Time: 18.8 ms
[30]
  log10CFU/ml: -0.06
[31]
  MIC: 0.03 µg/mL (≈ 0.054 µM)
[32]
  Activity: 6.3%
[33]
  log10CFU/ml: -0.07
[34]
  log10CFU/ml: -0.22
[35]
  log10CFU/ml: -0.09
[36]
  log10CFU/ml: -0.04
[37]
  Cmax: 1210 ng/mL
[38]
  Css: 165.5 ng/mL
[39]
  log10CFU/ml: -0.37
[40]
  log10CFU/ml: -0.09
[41]
  Tmax: 4 h
[42]
  Activity: 7%
[43]
  log10CFU/ml: -0.46
[44]
  Activity: 7%
[45]
  Cmax: 5500 ng/mL
[46]
  log10CFU/ml: -0.26
[47]
  log10CFU/ml: -0.13
